{"source": "ChEMBL document CHEMBL1132924", "about": "“Molecular determinants of MAO selectivity in a series of indolylmethylamine derivatives: biological activities, 3D-QSAR/CoMFA analysis, and computational simulation of ligand recognition” (J Med Chem, 2000)", "key": {"[1]": {"target": "T1, Amine oxidase [flavin-containing] A (Rattus norvegicus, UniProt P21396)", "T1 sequence (P21396 whole entry)": "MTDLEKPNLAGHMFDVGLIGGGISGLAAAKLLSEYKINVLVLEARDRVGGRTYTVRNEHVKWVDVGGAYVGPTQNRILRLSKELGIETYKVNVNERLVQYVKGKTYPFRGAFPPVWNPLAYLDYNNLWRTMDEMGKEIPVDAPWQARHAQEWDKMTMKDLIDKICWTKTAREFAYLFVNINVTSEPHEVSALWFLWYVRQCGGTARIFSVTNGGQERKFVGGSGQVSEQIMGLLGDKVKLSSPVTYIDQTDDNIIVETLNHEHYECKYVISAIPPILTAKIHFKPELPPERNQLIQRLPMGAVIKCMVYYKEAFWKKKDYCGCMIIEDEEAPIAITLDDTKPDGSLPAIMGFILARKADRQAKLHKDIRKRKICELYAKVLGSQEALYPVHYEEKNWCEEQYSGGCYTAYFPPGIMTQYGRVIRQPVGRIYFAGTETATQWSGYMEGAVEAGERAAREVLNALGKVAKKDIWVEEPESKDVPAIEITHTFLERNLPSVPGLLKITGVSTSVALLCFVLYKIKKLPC", "assay": "(§1) Inhibitory activity against Monoamine oxidase A", "how_it_was_run": "(§2)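 Rat liver mitochondrial fraction (male Sprague-Dawley, 200-250 g), homogenised in 50 mM potassium phosphate pH 7.2. Kynuramine 40 µM as substrate with MAO-B activity blocked beforehand by L-deprenyl, product read at 324 nm. Ki for reversible complex formation obtained by direct analysis of spectrophotometric reaction progress curves over varying inhibitor concentrations.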"}, "[2]": {"target": "T2, Amine oxidase [flavin-containing] B (Rattus norvegicus, UniProt P19643)", "T2 sequence (P19643 whole entry)": "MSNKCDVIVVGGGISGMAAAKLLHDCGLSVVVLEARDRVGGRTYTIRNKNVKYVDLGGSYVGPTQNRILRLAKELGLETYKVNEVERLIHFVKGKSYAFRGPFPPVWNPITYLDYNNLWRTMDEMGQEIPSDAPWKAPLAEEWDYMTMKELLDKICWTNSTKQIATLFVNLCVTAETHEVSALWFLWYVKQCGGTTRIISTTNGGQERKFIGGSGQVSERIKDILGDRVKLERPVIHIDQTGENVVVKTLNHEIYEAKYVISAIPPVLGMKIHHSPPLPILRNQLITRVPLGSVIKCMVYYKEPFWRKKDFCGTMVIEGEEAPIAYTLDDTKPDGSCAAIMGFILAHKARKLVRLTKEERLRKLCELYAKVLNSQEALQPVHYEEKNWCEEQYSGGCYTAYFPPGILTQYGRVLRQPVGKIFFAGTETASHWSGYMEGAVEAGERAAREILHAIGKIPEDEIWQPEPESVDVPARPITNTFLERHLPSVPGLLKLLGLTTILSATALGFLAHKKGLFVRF", "assay": "(§3) Inhibitory activity against Monoamine oxidase B", "how_it_was_run": "(§4)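 Enzyme is a mitochondrial fraction from livers of male Sprague-Dawley rats (200-250 g), homogenised in 50 mM potassium phosphate pH 7.2. Activity followed at 37 °C with 333 µM benzylamine, product appearance read at 250 nm. Ki for reversible complex formation came from direct fitting of progress curves recorded at varying inhibitor concentrations.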"}, "[3]": {"target": "T1, Amine oxidase [flavin-containing] A", "assay": "as §1", "how_it_was_run": "as §2", "remark": "listed apart in the source"}, "[4]": {"target": "T2, Amine oxidase [flavin-containing] B", "assay": "as §3", "how_it_was_run": "as §4", "remark": "listed apart in the source"}}}
{"smiles": "c1ccc(CNCc2cc3ccccc3[nH]2)cc1", "values": [{"measurement": "Ki", "setting": "[1]", "result": 87.1, "unit": "µM"}, {"measurement": "Ki", "setting": "[2]", "result": 159, "unit": "µM"}, {"measurement": "Ki", "setting": "[3]", "result": 87, "unit": "µM"}]}
{"smiles": "C#CCNCc1cc2cc(O)ccc2n1C", "values": [{"measurement": "Ki", "setting": "[1]", "result": 3.98, "unit": "µM"}, {"measurement": "Ki", "setting": "[2]", "result": 8.9, "unit": "µM"}, {"measurement": "Ki", "setting": "[3]", "result": 4, "unit": "µM"}]}
{"smiles": "CC#CCN(C)Cc1cc2cc(OC)ccc2n1C", "values": [{"measurement": "Ki", "setting": "[1]", "result": 0.00141, "unit": "µM"}, {"measurement": "Ki", "setting": "[2]", "result": 0.37, "unit": "µM"}, {"measurement": "Ki", "setting": "[3]", "result": 0.0014, "unit": "µM"}]}
{"smiles": "CCNCc1cn(Cc2ccccc2)c2ccccc12", "values": [{"measurement": "Ki", "setting": "[1]", "result": 263, "unit": "µM"}, {"measurement": "Ki", "setting": "[2]", "result": 429, "unit": "µM"}, {"measurement": "Ki", "setting": "[3]", "result": 262, "unit": "µM"}]}
{"smiles": "C#CCN(Cc1ccccc1)Cc1cc2ccccc2n1C", "values": [{"measurement": "Ki", "setting": "[1]", "result": 10, "unit": "µM"}, {"measurement": "Ki", "setting": "[2]", "result": 60, "unit": "µM"}, {"measurement": "Ki", "setting": "[3]", "result": 10, "unit": "µM"}]}
{"smiles": "CNCc1cn(Cc2ccccc2)c2ccccc12", "values": [{"measurement": "Ki", "setting": "[1]", "result": 166, "unit": "µM"}, {"measurement": "Ki", "setting": "[2]", "result": 338, "unit": "µM"}, {"measurement": "Ki", "setting": "[3]", "result": 167, "unit": "µM"}]}
{"smiles": "C#CCNCc1cc2cc(OC)ccc2n1C", "values": [{"measurement": "Ki", "setting": "[1]", "result": 0.000813, "unit": "µM"}, {"measurement": "Ki", "setting": "[2]", "result": 0.004, "unit": "µM"}, {"measurement": "Ki", "setting": "[3]", "result": 0.0008, "unit": "µM"}]}
{"smiles": "CC#CCN(C)Cc1cc2ccccc2n1C", "values": [{"measurement": "Ki", "setting": "[1]", "result": 0.00427, "unit": "µM"}, {"measurement": "Ki", "setting": "[2]", "result": 0.03, "unit": "µM"}, {"measurement": "Ki", "setting": "[3]", "result": 0.0043, "unit": "µM"}]}
{"smiles": "C#CCN(C)Cc1cn(Cc2ccccc2)c2ccccc12", "values": [{"measurement": "Ki", "setting": "[1]", "result": 158, "unit": "µM"}, {"measurement": "Ki", "setting": "[2]", "result": 476, "unit": "µM"}, {"measurement": "Ki", "setting": "[3]", "result": 160, "unit": "µM"}]}
{"smiles": "CC#CCN(C)Cc1cc2cc(O)ccc2n1C", "values": [{"measurement": "Ki", "setting": "[1]", "result": 0.00575, "unit": "µM"}, {"measurement": "Ki", "setting": "[2]", "result": 8.8, "unit": "µM"}, {"measurement": "Ki", "setting": "[3]", "result": 0.0057, "unit": "µM"}]}
{"smiles": "Cn1c(CNCc2ccccc2)cc2ccccc21", "values": [{"measurement": "Ki", "setting": "[1]", "result": 33.9, "unit": "µM"}, {"measurement": "Ki", "setting": "[2]", "result": 48, "unit": "µM"}, {"measurement": "Ki", "setting": "[3]", "result": 34, "unit": "µM"}]}
{"smiles": "c1ccc(CNCc2cn(Cc3ccccc3)c3ccccc23)cc1", "values": [{"measurement": "Ki", "setting": "[1]", "result": 245, "unit": "µM"}, {"measurement": "Ki", "setting": "[2]", "result": 362, "unit": "µM"}, {"measurement": "Ki", "setting": "[3]", "result": 244, "unit": "µM"}]}
{"smiles": "C#CCN(C)Cc1cc2ccccc2n1C", "values": [{"measurement": "Ki", "setting": "[1]", "result": 0.000302, "unit": "µM"}, {"measurement": "Ki", "setting": "[2]", "result": 0.003, "unit": "µM"}, {"measurement": "Ki", "setting": "[3]", "result": 0.0003, "unit": "µM"}]}
{"smiles": "C#CCN(C)Cc1cc2cc(OC)ccc2n1C", "values": [{"measurement": "Ki", "setting": "[1]", "result": 0.00151, "unit": "µM"}, {"measurement": "Ki", "setting": "[4]", "result": 0.0575, "unit": "µM"}, {"measurement": "Ki", "setting": "[2]", "result": 0.03, "unit": "µM"}, {"measurement": "Ki", "setting": "[3]", "result": 0.0015, "unit": "µM"}]}
{"smiles": "CC#CCN(Cc1ccccc1)Cc1cc2ccccc2n1C", "values": [{"measurement": "Ki", "setting": "[2]", "result": 50, "unit": "µM"}, {"measurement": "Ki", "setting": "[3]", "result": "> 1000", "unit": "µM"}]}
{"smiles": "C#CCNCc1cc2ccccc2n1C", "values": [{"measurement": "Ki", "setting": "[1]", "result": 0.24, "unit": "µM"}, {"measurement": "Ki", "setting": "[2]", "result": 3.83, "unit": "µM"}, {"measurement": "Ki", "setting": "[3]", "result": 0.24, "unit": "µM"}]}
{"smiles": "CC#CCNCc1cc2cc(OCc3ccccc3)ccc2[nH]1", "values": [{"measurement": "Ki", "setting": "[1]", "result": 15.1, "unit": "µM"}, {"measurement": "Ki", "setting": "[2]", "result": 0.015, "unit": "µM"}]}
{"smiles": "CC(C)NCc1cn(Cc2ccccc2)c2ccccc12", "values": [{"measurement": "Ki", "setting": "[1]", "result": 132, "unit": "µM"}, {"measurement": "Ki", "setting": "[2]", "result": 438, "unit": "µM"}, {"measurement": "Ki", "setting": "[3]", "result": 133, "unit": "µM"}]}
{"smiles": "C#CCNCc1cc2cc(OCc3ccccc3)ccc2[nH]1", "values": [{"measurement": "Ki", "setting": "[2]", "result": 0.00075, "unit": "µM"}, {"measurement": "Ki", "setting": "[3]", "result": 0.79, "unit": "µM"}]}
{"smiles": "C#CCN(Cc1ccccc1)Cc1cn(Cc2ccccc2)c2ccccc12", "values": [{"measurement": "Ki", "setting": "[2]", "result": 260, "unit": "µM"}, {"measurement": "Ki", "setting": "[3]", "result": "> 1000", "unit": "µM"}]}
{"smiles": "C#CCN(C)Cc1cc2cc(O)ccc2n1C", "values": [{"measurement": "Ki", "setting": "[1]", "result": 0.00398, "unit": "µM"}, {"measurement": "Ki", "setting": "[2]", "result": 0.82, "unit": "µM"}, {"measurement": "Ki", "setting": "[3]", "result": 0.004, "unit": "µM"}]}
